The subject of one assay is A549. As to the kind of experiment: Antiproliferative activity against human A549 cells after 72 hrs by CCK-8 assay. Particulars: A549, 72 h. In kind it is functional, cell-based. The procedure, abridged: (§1)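 Cells seeded at 5 × 10³/well; A549, MCF7 and SH-SY5Y grown in DMEM, CNE and L-02 in RPMI-1640 (10% FBS, pen/strep, 37 °C, 5% CO₂). Compounds in DMSO, diluted in medium; 72 h exposure versus DMSO vehicle. CCK-8 absorbance read at 450 nm; viability taken as treated/control absorbance, IC₅₀ from curve fit. Triplicate wells, three independent experiments.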
Background: Tetrazolium assays rely on reduction of a dye to a coloured formazan, in cell work by metabolically active cells.

Another assay relates to L02. As to the kind of experiment: Antiproliferative activity against human L02 cells after 72 hrs by CCK-8 assay. The format is cell-based. Conditions: L02, 72 h. In a few lines: as §1
The next assay relates to MCF7. Put plainly: Antiproliferative activity against human MCF7 cells after 72 hrs by CCK-8 assay. Particulars: MCF7, 72 h. The format is functional, cell-based. The procedure, abridged:
as §1

The subject of the next assay is CNE. Put plainly: Antiproliferative activity against human CNE cells after 72 hrs by CCK-8 assay. The format is functional, cell-based. The procedure, abridged: as §1
Another assay deals with SH-SY5Y. Put plainly: Antiproliferative activity against human SH-SY5Y cells after 72 hrs by CCK-8 assay. The format is functional, cell-based. The procedure, abridged:
as §1

The structures appear in SMILES notation.

Consider `Cc1cnc2nc1Nc1cc(cc(N3CCOCC3)c1)Nc1ncc(C)c(n1)Nc1cc(cc(N3CCOCC3)c1)N2`, for which the half-inhibitory concentration (IC50) in the assay with A549, in the assay with L02, in the assay with MCF7, in the assay on CNE and in the assay on SH-SY5Y was above 50 µM in each case.

`CCOC(=O)c1cc2cc(c1)Nc1nc(ncc1Cl)Nc1cc(cc(C(=O)OCC)c1)Nc1nc(ncc1Cl)N2`: the IC50 in the assay with A549, in the assay on L02, in the assay with MCF7, in the assay on CNE and in the assay with SH-SY5Y was above 50 µM each time.

With `Fc1cnc2nc1Nc1cccc(c1)Nc1ncc(Cl)c(n1)Nc1cccc(c1)N2`, the IC50 in the assay with A549, in the assay on L02, in the assay with MCF7, with CNE and in the assay on SH-SY5Y was above 50 µM in each case.

Consider `Fc1cnc2nc1Nc1cc(cc(C(F)(F)F)c1)Nc1ncc(F)c(n1)Nc1cc(cc(C(F)(F)F)c1)N2`, for which the concentration for half-maximal inhibition (IC50) in the assay with A549, with L02, with MCF7, in the assay on CNE and with SH-SY5Y was above 50 µM throughout.

As to `Cc1cnc2nc1Nc1cccc(c1)Nc1ncc(C)c(n1)Nc1cccc(c1)N2`, the IC50 worked out at 7.42 µM in the assay on A549; 9.89 µM with L02; 18.8 µM in the assay on MCF7; 23.7 µM in the assay on CNE; 17.5 µM in the assay with SH-SY5Y.

With `Fc1cnc2nc1Nc1cccc(c1)Nc1ncc(F)c(n1)Nc1cccc(c1)N2`, the IC50 in the assay on A549, in the assay with L02, in the assay on MCF7, in the assay with CNE and in the assay with SH-SY5Y was above 50 µM throughout.

For `COc1cnc2nc1Nc1cc(cc(N3CCOCC3)c1)Nc1ncc(OC)c(n1)Nc1cc(cc(N3CCOCC3)c1)N2`, the IC50 in the assay with A549, in the assay with L02, in the assay with MCF7, in the assay with CNE and with SH-SY5Y was above 50 µM throughout.

With `c1cc2cc(c1)Nc1nccc(n1)Nc1cccc(c1)Nc1nccc(n1)N2`, the IC50 with A549, in the assay on L02, with MCF7, in the assay on CNE and in the assay on SH-SY5Y was above 50 µM throughout.

Take `COc1cnc2nc1Nc1cc(cc(N3CCCC3)c1)Nc1ncc(OC)c(n1)Nc1cc(cc(N3CCCC3)c1)N2`: the IC50 with A549 is 1.6 µM; in the assay with L02, 15.8 µM; in the assay with MCF7, 1.45 µM; in the assay on CNE, 35.7 µM; in the assay with SH-SY5Y it was 2.05 µM.

For the compound `COc1cnc2nc1Nc1cc(cc(C(F)(F)F)c1)Nc1ncc(OC)c(n1)Nc1cc(cc(C(F)(F)F)c1)N2`, the IC50 with A549, with L02, with MCF7, in the assay with CNE and in the assay on SH-SY5Y was above 50 µM throughout.

Turning to `Fc1cnc2nc1Nc1cc(cc(C(F)(F)F)c1)Nc1ncc(Cl)c(n1)Nc1cc(cc(C(F)(F)F)c1)N2`, the IC50 in the assay on A549, in the assay with L02, in the assay on MCF7, in the assay on CNE and with SH-SY5Y was above 50 µM throughout.

Take `Cc1cnc2nc1Nc1cc(cc(C(F)(F)F)c1)Nc1ncc(C)c(n1)Nc1cc(cc(C(F)(F)F)c1)N2`: the IC50 in the assay with A549, in the assay on L02, in the assay with MCF7, in the assay with CNE and with SH-SY5Y was above 50 µM in each case.

Turning to `c1cc2nc(n1)Nc1cc(cc(N3CCOCC3)c1)Nc1ccnc(n1)Nc1cc(cc(N3CCOCC3)c1)N2`, the IC50 with A549, in the assay on L02, with MCF7, in the assay with CNE and in the assay with SH-SY5Y was above 50 µM in each case.

Consider `CC(C)S(=O)(=O)c1ccc2cc1Nc1ncc(Cl)c(n1)Nc1ccc(S(=O)(=O)C(C)C)c(c1)Nc1ncc(Cl)c(n1)N2`, for which the IC50 in the assay with A549, in the assay with L02, in the assay with MCF7, in the assay on CNE and in the assay with SH-SY5Y was above 50 µM each time.

Turning to `Clc1cnc2nc1Nc1cccc(c1)Nc1ncc(Cl)c(n1)Nc1cccc(c1)N2`, the IC50 with A549, with L02, in the assay with MCF7, in the assay on CNE and in the assay on SH-SY5Y was above 50 µM each time.

In the case of `COc1cccc2c1C(=O)c1c(O)c3c(c(O)c1C2=O)C[C@@](O)(C(=O)CO)C[C@@H]3O[C@H]1C[C@H](N)[C@H](O)[C@H](C)O1` [DOXORUBICIN], the 50% inhibitory concentration (IC50) in the assay on A549 was 0.63 µM; in the assay with L02, 0.88 µM; with MCF7, 0.48 µM; in the assay with CNE, 0.22 µM; in the assay with SH-SY5Y, 0.89 µM.

Turning to `COc1cnc2nc1Nc1cccc(c1)Nc1ncc(OC)c(n1)Nc1cccc(c1)N2`, the IC50 in the assay on A549, in the assay with L02, in the assay with MCF7, in the assay with CNE and with SH-SY5Y was above 50 µM in each case.

Take `FC(F)(F)c1cc2cc(c1)Nc1nc(ncc1Cl)Nc1cc(cc(C(F)(F)F)c1)Nc1nc(ncc1Cl)N2`: the IC50 with A549, in the assay on L02, in the assay on MCF7, with CNE and with SH-SY5Y was above 50 µM each time.

With `Brc1cc2cc(c1)Nc1nccc(n1)Nc1cc(Br)cc(c1)Nc1nccc(n1)N2`, the IC50 in the assay on A549 is 6.55 µM; in the assay on L02, 47.9 µM; in the assay on MCF7, 9.24 µM; with CNE it was above 50 µM; with SH-SY5Y it was 2.96 µM.

For `FC(F)(F)c1cc2cc(c1)Nc1nccc(n1)Nc1cc(cc(C(F)(F)F)c1)Nc1nccc(n1)N2`, the IC50 with A549 was 2.05 µM; in the assay on L02 it was 20.4 µM; in the assay with MCF7, 5.38 µM; in the assay on CNE it was 15.6 µM; in the assay on SH-SY5Y it was 1.43 µM.

Consider `Cc1cnc2nc1Nc1cc(cc(N3CCCC3)c1)Nc1ncc(C)c(n1)Nc1cc(cc(N3CCCC3)c1)N2`, for which the IC50 with A549 was 4.25 µM; with L02 it was 30.8 µM; in the assay with MCF7, 4.9 µM; with CNE, above 50 µM; in the assay with SH-SY5Y, 7.21 µM.

For orientation: IC50 means the concentration needed to halve the response being measured. A high value points to lower potency.
